# Compound activity deposited in PubChem BioAssay by Columbia University Molecular Screening Center.
# Insulin prom act – activators of insulin promoter-driven GFP, primary screen, imaging, TRM-6 cells (human fetal islet line), eGFP reporter, cell count; plate-scaled: unstimulated 0, stimulated control 100; activation, % at 2 µM; 0.81% of 130,000 active;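 active = activation at 2 µM above a set limit, confirmed on inspection of the cell images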;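 also: share of cells whose green reporter signal exceeds an intensity cutoff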
#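 Material: TRM-6 insulin promoter–eGFP reporter cells. Buffer or medium: Low-glucose (5.5 mM) medium with tamoxifen. Probe or stimulus: tamoxifen at 0.75 µM added at seeding for reporter induction. Times: tamoxifen pre-incubation 15 h overnight, then compound exposure 48 h at 37 °C. Detection: high-content imaging of fixed cells with Hoechst nuclear stain.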
# An asterisk follows results filed as active. Many of the other results were omitted from the sample, so hits are more common in it than they were.
SMILES,Insulin prom act
O=C(O)CC1=C(c2ccc(F)cc2)CCC1=O,7.7
CN(C)/C=C(\C=O)c1ncc(C(F)(F)F)cc1Cl,-7.1
CC(C)(CO)NC(=O)C(c1ccccc1)c1ccccc1,406.3*
CCSc1nc2ccccc2c(=O)n1OCC(=O)OC,0.0
Cc1cc(C)c(S(=O)(=O)NCC(CCC(=O)O)C(F)(F)F)c(C)c1 (stereo not drawn),0.0
COc1ccccc1N(CC(=O)Nc1ccccc1C)S(C)(=O)=O,8.3
O=C1Nc2ccc(Cl)cc2/C1=C/C1CC=CCC1 (stereo not drawn),-3.4
CC1CCN(c2ccccc2NC(=S)NC(=O)c2ccco2)CC1,230.0*
N#C/C(=C(/O)C(Cl)c1ccccc1)c1nc2ccccc2s1 (stereo not drawn),-2.7
COc1ccc2c(COC(=O)CNC(=O)C34CC5CC(CC(C5)C3)C4)cc(=O)oc2c1,3.3
CCOC(=O)/C(C#N)=C\c1ccc(CC)s1,3.3
CCN1/C(=C/c2ccc3cc(C)ccc3[n+]2CC)Sc2cc(C)ccc21,614.3*
COc1ccc(-c2nnc(SCC(=O)N/N=C/c3ccccc3C(=O)O)n2-c2ccccc2)cc1,0.0
COc1cc(OC)cc(C(=O)N[C@H](C(=O)OCC(=O)Nc2ccc(C)cc2C)C(C)C)c1,7.7
CCOc1ccc(C(=O)NC(=S)Nc2ccccc2N2CCC(C)CC2)cc1[N+](=O)[O-],-7.1
COc1cccc(NC(=O)N(CCCN2CCOCC2)C(C)c2cc3ccccc3o2)c1 (stereo not drawn),-9.7
COc1ccc(N(CC(=O)N2CCN(Cc3ccc4c(c3)OCO4)CC2)S(C)(=O)=O)cc1OC,90.9
CC1CCCC(C)N1NC(=S)Nc1ccc(OC(F)F)cc1 (stereo not drawn),3.2
COc1ccc(C(=O)Nc2cc(C(C)=O)c(/C=C/N(C)C)oc2=O)cc1,-3.3
CCn1cc(CNC(=O)CCSc2nc(-c3ccco3)cc(C(F)(F)F)n2)cn1,8.3
Clc1ccc(OCc2nc(-c3ccncc3)no2)c(Cl)c1,8.3
CC(=O)N/C(=C/c1ccc2c(c1)OCO2)C(=O)NCC(=O)O,-7.1
CC1(C)CN(c2ccccc2)N(Cc2ccc(F)cc2)C1=O,8.3
CCOC(=O)CS(=O)(=O)c1ccccc1,0.0
COc1cccc(NC(=O)C2C3C=CC4(O3)C2C(=O)N(C2CC2)C4C(=O)NC2CCCCC2C)c1 (stereo not drawn),810.0*
SMILES,Insulin prom act
CS(=O)(=O)NCc1nnc(SCC(=O)NC2CCCCC2)n1-c1ccc(F)cc1,4.5
CCc1nnc(NC(=O)CCC(=O)N2CCN(C3c4ccccc4-c4ccccc43)CC2)s1,6.9
CSc1nnc(C)c(=O)n1COC(=O)/C=C/c1ccccc1,0.0
O=C(C1CC1)N(CCN(Cc1ccccc1)C(=O)C1CC1)Cc1ccccc1,250.0*
CN(C)CCCn1c(NCc2ccc3c(c2)OCO3)nc2ccccc21,-7.1
CCn1c(Cc2cccc3ccccc23)nnc1SCC(=O)Nc1nccs1,-5.6
CCC(=O)Nc1ccc(C(=O)CSc2nc3ccccc3[nH]2)cc1,-60.0
CCC(C)NS(=O)(=O)c1ccc(OCC(=O)Nc2ccc(F)cc2F)cc1 (stereo not drawn),462.5*
Cn1nnc(NC(=O)COc2ccc(C3CCCCC3)cc2)n1,127.6
CS(=O)(=O)c1ccc(C(=O)N2CCN(Cc3ccccc3)CC2)cc1,0.0
Cc1noc(C)c1CCC(=O)N1CCCC(CCC(=O)NCc2ccccc2F)C1 (stereo not drawn),-8.7
CNC(=O)c1nnsc1S(=O)(=O)c1ccc(Cl)cc1,754.5*
O=C(CN1N=C(c2ccc(Cl)cc2)CCC1=O)NCc1cccs1,-9.1
COC(=O)c1cccc(Cn2nc(C)c([N+](=O)[O-])c2C)c1,0.0
Cc1ccc(NC(=O)CCC(=O)OCC(=O)c2ccc(-c3ccccc3)cc2)cc1,-24.2
COc1ccc(NC(=O)CN(c2cc(C)cc(C)c2)S(=O)(=O)c2c(C)noc2C)cc1OC,87.5
C=CCn1c(CNC(=O)c2ccccc2C)nnc1SCC(=O)NC1CCCC1,304.7
FC(F)(F)C(Oc1nc(Nc2ccc(Cl)cc2)nc(N2CCOCC2)n1)C(F)(F)F,278.9
Cc1nnc(NC(=O)CSc2nnc(Cc3ccccc3)n2-c2ccccc2)s1,660.0*
N#Cc1c(Sc2ncc(C(F)(F)F)cc2Cl)nsc1C/C=N\OCc1c(F)cccc1Cl,542.9*
CCn1c(SCC(=O)NC(=O)NC(C)(C)C)nc2ccccc21,129.4*
O=C(Oc1cccc(NC(=O)c2ccccc2Cl)c1)c1ccc([N+](=O)[O-])cc1,-6.7
CCOc1ccc(-c2cc(C(=O)N3CCN(c4ccccn4)CC3)c3ccccc3n2)cc1,740.0*
O=C(OCc1nnc(-c2ccccc2)o1)c1cccnc1Cl,-7.1
Clc1ccc(OCc2nnc(-c3ccccc3Br)o2)c(Cl)c1,120.0*
CS(=O)(=O)N1CCN(C(=O)c2cc(-c3ccccc3)nc3ccccc23)CC1,8.7
COc1ccc(CNC(=O)COc2cc(=O)n(C)c3ccccc23)cc1,-6.7
NC(=O)N/N=C/c1cc(Br)ccc1OC(=O)c1ccccc1,9.8
